High-throughput results deposited in PubChem BioAssay by several laboratories.
APP 5'UTR act = activates APP 5'UTR luciferase reporter; SH-SY5Y APP 5'UTR luciferase reporter, luminescence; zero percent = DMSO vehicle wells; activation, % at 2 µM; hit rate 1% among 190,000;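 active = activation above a set limit, based on mean plus 3 SD of controls, cut at about 140% in these data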
FLuc inh counter = inhibits firefly luciferase, flagging false hits in luciferase inhibition screens; ATPLite firefly luciferase biochemical luminescence, 10 min; inhibition, % at 10 µM; hit rate 1.5% among 200,000;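 active = inhibition above about 50% when tested at 10 µM, limit read from the data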
Target sequence (P08659 whole entry, looked up): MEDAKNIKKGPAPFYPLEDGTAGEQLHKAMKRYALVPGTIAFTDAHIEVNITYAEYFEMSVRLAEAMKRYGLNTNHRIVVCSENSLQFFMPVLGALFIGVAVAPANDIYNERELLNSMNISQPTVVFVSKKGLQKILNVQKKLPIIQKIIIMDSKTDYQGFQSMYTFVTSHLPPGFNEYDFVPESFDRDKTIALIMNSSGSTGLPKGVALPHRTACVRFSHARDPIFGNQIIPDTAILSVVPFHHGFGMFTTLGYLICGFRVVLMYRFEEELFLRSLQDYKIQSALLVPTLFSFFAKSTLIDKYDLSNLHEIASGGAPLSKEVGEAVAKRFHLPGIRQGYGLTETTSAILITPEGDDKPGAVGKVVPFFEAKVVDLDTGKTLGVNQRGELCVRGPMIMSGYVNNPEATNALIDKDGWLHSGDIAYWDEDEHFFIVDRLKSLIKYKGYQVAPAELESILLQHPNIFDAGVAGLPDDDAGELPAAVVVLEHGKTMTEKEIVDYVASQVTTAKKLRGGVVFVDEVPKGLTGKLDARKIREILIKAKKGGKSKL
NF-kB expr up = compounds increasing NF-kB expression in human neuronal cells | AID 1239 | fold change at 12.5 µM | hit rate 1.6% among 190,000 | NF-kB reporter expression; active compounds read high; in the data active = fold change above about 3.3
C8 TRAIL sens = sensitizes caspase-8 expressing cells to TRAIL | NB7+C8 cells + TRAIL, ATPlite viability luminescence | AID 624354 | hit rate 1% among 360,000 | inhibition (viability loss, TRAIL sensitization), % at 10 µM;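 active = compounds causing at least 50% loss of cell viability in the single-dose screen, relative to plate controls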
FLuc stim CS = affects firefly luciferase, flagging false hits in luciferase stimulation screens; P08659; ATPlite luciferase biochemical, luminescence, 10 min; 0 = ATP-free wells, 1 = DMSO control; activation factor at 10 µM; 200,000 tested, under 10 active; AID 1027;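 active = luciferase activation factor, scaled between plate controls, of at least 2 with compound at 10 µM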
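System: Luciferase/luciferin detection reagent, cell-free biochemical luciferase assay | Medium: PBS buffer for ATP | Dosing: Test compounds dosed from 2 mM stocks in 100% DMSO | Timing: 10 min at ambient temperature | Signal: Luminescence measurement of luciferase light output | Evaluation: Luciferase activation, seen as luminescence increase over controls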
PPC-1+TRAIL kill = PPC-1 cancer cell killing with TRAIL present | hit rate 0.41% among 220,000 | cell killing (% activity), % at 4 µM or 5 µM | PPC-1 cells + TRAIL, ATPLite viability luminescence;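 active = cell killing above 50% in the first pass at 4 µM, then a duplicate retest at 5 µM averaging 50% or more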;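 note: plate controls were cells with TRAIL plus DMSO for no effect and medium-only wells lacking cells for full effect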
PPC1 cytotox = PPC-1 cell cytotoxicity | hit rate 50% among 1,200 | shares compounds with PPC-1+TRAIL kill | AID 1447 | cytotoxicity, % at 5 µM | PPC-1 viability, ATPlite luminescence, overnight;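 active = reconfirmed compounds whose average cytotoxicity reaches 50% or more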;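 note: 0% = DMSO-treated cells and 100% = wells holding medium but no cells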
* hit, by the source's call; / = no result given. Sampled rows, rich in hits. Any-hit rate of the full collection: about 2.2%.

SMILES	APP 5'UTR act	FLuc inh counter	NF-kB expr up	C8 TRAIL sens	FLuc stim CS	PPC-1+TRAIL kill	PPC1 cytotox
CCCCNC(=S)N(CCN(C)C)Cc1cc2cc3c(cc2[nH]c1=O)OCCO3	/	/	/	-14	/	/	/
Cc1cc(N2CC(=O)N(CCc3ccccc3)C(=O)C2)n2ncnc2n1	-3	-5	0.95	-18	1	10	-2
CCOc1ccc(C(=O)Nc2ccccc2C(=O)O)cc1	64	93*	1.1	75*	0.1	62*	62*
CS(=O)(=O)c1ccc(C(=O)OCC(=O)NC23CC4CC(CC(C4)C2)C3)cc1[N+](=O)[O-]	-7	-16	1.1	-5	1.2	-8	-10
Brc1ccc(N=Nc2ccc3ccccc3n2)cc1	/	/	/	92*	/	94*	93*
Cc1ccc(NC(=O)c2c(C)noc2C)cc1	/	-13	1.3	-6	1.1	-10	-13
Cc1ccc(/C=C/C(=O)Nc2sc3c(c2C#N)CCCC3)o1	7	-5	1	25	1.1	12	/
NNc1nc(-c2ccccc2Cl)nc2ccccc12	/	/	/	0	/	/	/
CCOc1cc(/C=N/Nc2nn3cnnc3c3ccccc23)ccc1O	/	/	/	73*	/	56*	59*
N/C(=N\OC(=O)c1cc(Cl)ccc1Cl)c1ccccn1	172*	75*	3	63*	0.3	55*	58*
CCSc1nnc(NC(=O)c2ccccc2C)s1	56	10	2.4	5	0.9	6	/
Cn1c(=NC(=O)c2ccco2)sc2ccccc21	156*	86*	4.6*	59*	0.1	50*	53*
CCOC(=O)c1ccc(Nc2ncnc3c2cnn3C)cc1	2	-3	0.95	6	1	16	/
c1cncc(-c2noc(-c3ccc4ccccc4c3)n2)c1	/	/	/	45	/	/	/
O=C(c1ncc[nH]1)c1ccccc1C(=O)N1CCOCC1	-8	-1	1.1	-15	1	6	5
COc1cc(/C=C/CNC[C@H]2O[C@@H](n3cc(C)c(=O)[nH]c3=O)C[C@@H]2O)ccc1O	/	/	/	-1	/	/	/
Clc1ccc(-c2nc(-c3ccccn3)no2)cc1Cl	117	88*	3	78*	0.1	66*	64*
COc1ccc(NC(=O)O/N=C/c2c(C)nn(C(C)(C)C)c2C)cc1	/	/	/	27	/	72*	74*
COc1ccccc1-n1c(C)cc(/C=C2/C(=N)N3C(=NC2=O)SN=C3S(C)(=O)=O)c1C	31	87*	1.5	58*	0.1	47	55*
Cc1ccc(N=Cc2sc(O)c3ccccc23)c(C)c1	12	-5	1.3	-18	1	6	/
CCOC(=O)Cn1ccc2cc(S(=O)(=O)N3CCCC3)ccc21	/	/	/	4	/	/	/
Cc1cnc(NC(=O)c2c(O)c3cccc4c3n(c2=O)CCC4)s1	3	-5	1.3	/	1.1	1	/
CCNC(=O)CN(c1ccccc1)S(=O)(=O)c1ccc(Cl)cc1	-6	-7	1.9	-4	1.1	-4	1
O=C(O)CSc1ncnc2nc[nH]c12	/	-6	1.1	11	1.1	-3	/
COC(=O)c1cnc(SCC(=O)c2ccccc2)n1C	/	/	/	4	/	/	/
SMILES	APP 5'UTR act	FLuc inh counter	NF-kB expr up	C8 TRAIL sens	FLuc stim CS	PPC-1+TRAIL kill	PPC1 cytotox
Clc1ccccc1CSc1nc2ccncc2[nH]1	93	90*	2.6	76*	0.1	75*	76*
Cc1ccc(N2C(=O)c3ccccc3C2O)nc1 (stereo unspecified)	113	80*	1.3	/	0.2	53*	54*
Cc1ccc(C=NNc2nc3c([nH]2)c(=O)n(C)c(=O)n3C)cc1	/	/	/	-5	/	/	/
COc1ccc(N/C=C2\CCc3ccccc3C2=O)cc1	156*	92*	1.8	86*	0.1	72*	72*
Nc1ccc(S(=O)(=O)NC2(C(F)(F)F)NC(=O)N(Cc3ccccc3)C2=O)cc1 (stereo unspecified)	/	/	/	0	/	/	/
CCCCSc1nnc(-c2ccccc2NC(C)=O)c(=O)[nH]1	-1	-5	1.2	-2	1.1	10	/
CC(=O)Nc1ccc(C(=O)OCC(=O)c2cccc([N+](=O)[O-])c2)cc1	4	-10	1.1	1	1.1	15	/
CC(C)(C)C(=O)Nc1cccc(-c2nc3ccccc3c(=O)o2)c1	6	20	1.5	59*	0.8	52*	53*
O=C(C1CCCO1)N(c1cccc(Cl)c1)C1C=CS(=O)(=O)C1 (stereo unspecified)	29	-2	1.1	-6	1	4	12
CCC(C)(C)c1ccc(Oc2cccc(C(=O)O)c2)cc1	/	/	/	18	/	-4	/
